SMILES strings stand for the structures. Activity calls are given as the source filed them.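 The calls were made as follows, unless noted: active = mean duplicate potentiation above the buffer control mean plus 5 SD of buffer wells; inactive = the rest.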

Potassium voltage-gated channel subfamily KQT member 1 (Homo sapiens), sequence (P51787 whole entry, looked up): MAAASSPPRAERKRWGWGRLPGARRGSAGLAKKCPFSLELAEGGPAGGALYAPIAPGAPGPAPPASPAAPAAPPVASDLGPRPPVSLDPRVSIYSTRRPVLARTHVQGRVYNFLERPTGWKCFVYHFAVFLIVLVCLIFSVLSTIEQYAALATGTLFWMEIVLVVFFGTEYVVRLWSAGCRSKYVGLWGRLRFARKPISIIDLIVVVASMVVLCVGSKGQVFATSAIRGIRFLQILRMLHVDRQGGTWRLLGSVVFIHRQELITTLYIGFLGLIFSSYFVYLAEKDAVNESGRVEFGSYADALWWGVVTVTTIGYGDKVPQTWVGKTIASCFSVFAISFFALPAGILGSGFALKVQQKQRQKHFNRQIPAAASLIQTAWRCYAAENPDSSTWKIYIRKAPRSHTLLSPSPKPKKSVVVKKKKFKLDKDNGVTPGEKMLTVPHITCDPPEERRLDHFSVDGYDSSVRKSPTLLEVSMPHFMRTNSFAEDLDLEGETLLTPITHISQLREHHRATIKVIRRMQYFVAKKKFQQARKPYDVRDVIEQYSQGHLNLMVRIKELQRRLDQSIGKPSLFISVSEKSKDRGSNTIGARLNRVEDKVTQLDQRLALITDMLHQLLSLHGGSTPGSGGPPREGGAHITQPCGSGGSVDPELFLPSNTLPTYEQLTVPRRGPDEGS

One experiment deals with Potassium voltage-gated channel subfamily KQT member 2 (Rattus norvegicus) (UniProt O88943). The experiment can be described thus: KCNQ2 thallium flux enhancement – KCNQ2-CHO-K1 cells, selectivity assay for KCNQ1 potentiator project (AID 493009).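 Also: assay conditions were tuned for KCNQ1 rather than KCNQ2 modulators; signal is max minus min fluorescence divided by baseline after thallium stimulus.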 The following applies: FluxOR thallium flux fluorescence, at 10 µM; stronger effect = higher value, scaled: buffer 0, activator control 100.
Potassium voltage-gated channel subfamily KQT member 2 (Rattus norvegicus), sequence (O88943 whole entry, looked up): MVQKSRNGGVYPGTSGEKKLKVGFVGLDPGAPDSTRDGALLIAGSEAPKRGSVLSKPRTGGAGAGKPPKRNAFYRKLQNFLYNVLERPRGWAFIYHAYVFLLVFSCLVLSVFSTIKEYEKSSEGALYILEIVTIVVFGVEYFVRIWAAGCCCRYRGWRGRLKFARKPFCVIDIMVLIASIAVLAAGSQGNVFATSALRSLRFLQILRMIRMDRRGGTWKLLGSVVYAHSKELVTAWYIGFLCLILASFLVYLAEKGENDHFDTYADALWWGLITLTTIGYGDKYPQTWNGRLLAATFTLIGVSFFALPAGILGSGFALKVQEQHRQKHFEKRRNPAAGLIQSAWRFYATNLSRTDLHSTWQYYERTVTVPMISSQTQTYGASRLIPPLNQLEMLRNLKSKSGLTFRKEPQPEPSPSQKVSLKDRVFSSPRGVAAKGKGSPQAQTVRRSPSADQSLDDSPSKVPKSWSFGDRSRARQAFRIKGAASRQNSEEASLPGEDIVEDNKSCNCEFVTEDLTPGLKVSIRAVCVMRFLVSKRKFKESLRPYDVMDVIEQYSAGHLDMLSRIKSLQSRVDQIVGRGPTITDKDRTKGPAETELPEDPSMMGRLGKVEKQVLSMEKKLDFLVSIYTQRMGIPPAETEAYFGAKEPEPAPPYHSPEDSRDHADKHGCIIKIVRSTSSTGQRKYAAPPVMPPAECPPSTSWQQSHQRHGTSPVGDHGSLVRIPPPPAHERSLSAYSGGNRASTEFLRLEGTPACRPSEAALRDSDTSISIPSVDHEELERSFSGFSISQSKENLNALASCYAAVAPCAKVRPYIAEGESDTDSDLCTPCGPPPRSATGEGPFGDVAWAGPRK
On to `Cc1ccc(C2=CSC3=NS(=O)(=O)CCN23)cc1`, for which the outcome was inactive.
The same measure, in the same setting: to `CCCN(C(=O)c1cn(-c2ccccc2)nc1-c1ccc(OC)cc1)C1CCS(=O)(=O)C1` (stereo not given) belongs “inactive”; to `Cc1ccc(C(=O)COC(=O)COc2ccccc2C)cc1`, “inactive”.
As to `COc1ccc(C(=O)c2ccc(OC)c(N)c2)cc1N`, the potentiation is 178% (active).
Regarding `COc1cc(C(=O)NNC(=O)C2CC2)cc(OC)c1OC`, the outcome was inactive.
For `CCC1(c2ccc(Cl)cc2)NC(=S)N(c2ccc(C)cc2)N1` (stereo not given), the potentiation was 604% (active).
Same read-out and setting: to `Cc1ccccc1NC(=S)NNC(=O)c1csc2c1CCC(C)C2` (stereo not given) belongs 200% (active).
Regarding `CCC(/C=N/NC(=O)C1COc2ccccc2O1)CC` (stereo not given), the outcome was inactive.
For the molecule `Fc1cccc(/C=N/Nc2ccc3ccccc3n2)c1`, the result was inactive.
Still for that read-out and setting: the result for `CCOC(=O)c1c(NC(=S)NC(=O)c2ccco2)sc2c1CCCC2` reads “inactive”; that for `O=C(/C=C/c1ccco1)Nc1scc(-c2ccccc2)c1C(=O)O`, “inactive”; that for `O=C(CN(Cc1ccccc1Cl)C(=O)c1csnn1)NC1CCCC1`, “inactive”.
The same measure, in the same setting: to `Cn1ccnc1C(OC(=O)c1ccc(Cl)cc1)C(F)(F)F` (stereo not given) belongs “inactive”; to `O=C(COC(=O)C12CC3CC(CC(C3)C1)C2)NCCCc1ccccc1`, “inactive”.
Same read-out and setting: to `Nc1c(-c2ccccc2)cnc2c(-c3ccccc3)cnn12` belongs “inactive”; to `CCn1c(CC(=O)Nc2ccccc2)nnc1SCC(=O)Nc1nncs1`, “inactive”.
For the molecule `Cc1[nH]n(-c2ccc(Cl)cc2)c(=O)c1/C=N/c1nnc(-c2ccccc2)s1`, the potentiation was 466% (active).
Same read-out and setting: the result for `C=CCn1c(=S)[nH]c2ccc(Br)cc2c1=O` reads 200% (active).
In the case of `O=C(CCOc1ccccc1)Nc1ccnn1C1CCN(Cc2ccc(CO)o2)CC1`, the outcome was inactive.
Still for that read-out and setting: the result for `COc1cc2c(cc1OC)CN(C(=O)COc1ccccc1[N+](=O)[O-])CC2` reads “inactive”.
As to `COc1ccc(C)cc1NC(=O)C(=O)NNC(=O)COc1ccc(Cl)cc1`, the potentiation was 258% (active).
For the molecule `C/C(=N\NC(=O)c1cccc(F)c1)c1ccc(Br)s1`, the outcome was inactive.
For `O=C(COC(=O)C1CCC(=O)N1)Nc1ccc(Oc2ccccc2)cc1` (stereo not given), the outcome was inactive.
On the same count and under the same terms, the result for `CCOc1ccc2c(c1)C(NC(C)=O)C(=O)N2CCN1CCOCC1` (stereo not given) reads “inactive”; that for `O=C(NCc1ccccc1)c1onc(CSc2ccc(F)cc2)c1C(=O)NCCCN1CCOCC1`, “inactive”; that for `CCc1nnc(NC(=O)CCC(=O)N2CCN(C3CCCCC3)CC2)s1`, “inactive”.
As to `O=C(NNC(=S)NC(=O)c1sc2ccccc2c1Cl)c1ccc(Cl)cc1`, the potentiation was 319% (active).
Take `Cc1cc(C)nc(CCNC(=O)c2cc(COc3ccccc3)on2)n1`: the outcome was inactive.
Turning to `CCN(CC)CCCNC(=O)c1[nH]c2ccccc2c1Sc1ccc(Cl)cc1`, the outcome was inactive.
As to `CN(C)CCNC(=O)c1ccc2c(=O)n(Cc3ccc(Cl)cc3)c(=S)[nH]c2c1`, the potentiation was 149% (active).
For `CCc1ccc(/C=N/NC(=O)Cc2cccn2C)cc1`, the outcome was inactive.
Regarding `COc1cccc(N(C(=O)Cn2nnc(-c3ccc(C)o3)n2)C(C(=O)NC2CCCC2)c2ccncc2)c1` (stereo not given), the result was inactive.
Consider `Cc1ccc(NC(=S)NC(=O)c2cncc(Br)c2)cc1Cl`, for which the potentiation is 449% (active).
On to `O=C(NCc1ccccc1)/C(=C/c1ccccc1)NC(=O)c1ccco1`, for which the outcome was inactive.
Regarding `Cc1cccc(S(=O)(=O)Nc2cccc3c2C(=O)c2ccccc2-3)c1`, the potentiation was 152% (active).
Still for that read-out and setting: the result for `CC1Cc2ccccc2N1C(=S)NC(=O)c1cccc(Br)c1` (stereo not given) reads 576% (active); that for `CCNC(=S)N=Nc1c(O)n(Cc2ccc(Cl)cc2)c2ccccc12`, 172% (active); that for `N#Cc1ccccc1Oc1ccccc1C=O`, 160% (active).
On to `CCOC(=O)c1sc2ncnc(NCC(c3cccs3)N(C)C)c2c1C` (stereo not given), for which the potentiation is 263% (active).
For the molecule `Cc1c(CN2CCN(C)C(CCO)C2)[nH]c2c(Cl)cccc12` (stereo not given), the outcome was inactive.

The next experiment concerns the target Potassium voltage-gated channel subfamily KQT member 1 (Homo sapiens) (UniProt P51787). The experiment can be described thus: KCNQ1 activators by electrophysiology – IonWorks patch clamp, KCNQ1-CHO cells, orthogonal assay for KCNQ1 potentiator project, confirmation (AID 493184;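 active = current rise at least 3 SD above the untreated control mean in each of two repeat wells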;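 as to current potentiation: percent change of the same well's current before compound addition so 0% = no change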). The settings on record: automated patch clamp current, at 10 µM; stronger effect = higher value. The essentials: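 Assay system – CHO cells carrying KCNQ1 · Medium – pH 7.4 external bath · Probe or stimulus – depolarizing pulse to +40 mV from -90 mV · Compound dosing – one dose, 10 µM final · Measured by – automated perforated-patch electrophysiology · Measure – % potentiation of steady-state current relative to pre-compound · Repeats – two replicates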
In general terms: The patch-clamp technique gives a direct electrical read-out from membranes.
Consider `Cc1ccc(C2=CSC3=NS(=O)(=O)CCN23)cc1`, for which the outcome was inactive.
For the molecule `CCCN(C(=O)c1cn(-c2ccccc2)nc1-c1ccc(OC)cc1)C1CCS(=O)(=O)C1` (stereo not given), the outcome was inactive.
In the case of `Cc1ccc(C(=O)COC(=O)COc2ccccc2C)cc1`, the result was inactive.
As for `COc1ccc(C(=O)c2ccc(OC)c(N)c2)cc1N`, the result was inactive.
As for `COc1cc(C(=O)NNC(=O)C2CC2)cc(OC)c1OC`, the outcome was inactive.
Same read-out and setting: to `CCC1(c2ccc(Cl)cc2)NC(=S)N(c2ccc(C)cc2)N1` (stereo not given) belongs “inactive”; to `Cc1ccccc1NC(=S)NNC(=O)c1csc2c1CCC(C)C2` (stereo not given), “inactive”; to `CCC(/C=N/NC(=O)C1COc2ccccc2O1)CC` (stereo not given), “inactive”.
On to `Fc1cccc(/C=N/Nc2ccc3ccccc3n2)c1`, for which the outcome was inactive.
Same read-out and setting: to `CCOC(=O)c1c(NC(=S)NC(=O)c2ccco2)sc2c1CCCC2` belongs “inactive”.
The same measure, in the same setting: the result for `O=C(/C=C/c1ccco1)Nc1scc(-c2ccccc2)c1C(=O)O` reads “inactive”; that for `O=C(CN(Cc1ccccc1Cl)C(=O)c1csnn1)NC1CCCC1`, “inactive”; that for `Cn1ccnc1C(OC(=O)c1ccc(Cl)cc1)C(F)(F)F` (stereo not given), “inactive”.
For `O=C(COC(=O)C12CC3CC(CC(C3)C1)C2)NCCCc1ccccc1`, the outcome was inactive.
With `Nc1c(-c2ccccc2)cnc2c(-c3ccccc3)cnn12`, the result was inactive.
On the same count and under the same terms, to `CCn1c(CC(=O)Nc2ccccc2)nnc1SCC(=O)Nc1nncs1` belongs “inactive”.
For the molecule `Cc1[nH]n(-c2ccc(Cl)cc2)c(=O)c1/C=N/c1nnc(-c2ccccc2)s1`, the outcome was inactive.
Consider `C=CCn1c(=S)[nH]c2ccc(Br)cc2c1=O`, for which the outcome was inactive.
Same read-out and setting: the result for `O=C(CCOc1ccccc1)Nc1ccnn1C1CCN(Cc2ccc(CO)o2)CC1` reads “inactive”; that for `COc1cc2c(cc1OC)CN(C(=O)COc1ccccc1[N+](=O)[O-])CC2`, “inactive”; that for `COc1ccc(C)cc1NC(=O)C(=O)NNC(=O)COc1ccc(Cl)cc1`, “inactive”.
Turning to `C/C(=N\NC(=O)c1cccc(F)c1)c1ccc(Br)s1`, the result was inactive.
Same read-out and setting: to `O=C(COC(=O)C1CCC(=O)N1)Nc1ccc(Oc2ccccc2)cc1` (stereo not given) belongs “inactive”; to `CCOc1ccc2c(c1)C(NC(C)=O)C(=O)N2CCN1CCOCC1` (stereo not given), “inactive”; to `O=C(NCc1ccccc1)c1onc(CSc2ccc(F)cc2)c1C(=O)NCCCN1CCOCC1`, “inactive”.
On the same count and under the same terms, to `CCc1nnc(NC(=O)CCC(=O)N2CCN(C3CCCCC3)CC2)s1` belongs “inactive”; to `O=C(NNC(=S)NC(=O)c1sc2ccccc2c1Cl)c1ccc(Cl)cc1`, “inactive”.
Same read-out and setting: the result for `Cc1cc(C)nc(CCNC(=O)c2cc(COc3ccccc3)on2)n1` reads “inactive”.
As for `CCN(CC)CCCNC(=O)c1[nH]c2ccccc2c1Sc1ccc(Cl)cc1`, the current potentiation was 29.6% (active).
Consider `CN(C)CCNC(=O)c1ccc2c(=O)n(Cc3ccc(Cl)cc3)c(=S)[nH]c2c1`, for which the result was inactive.
Same read-out and setting: the result for `CCc1ccc(/C=N/NC(=O)Cc2cccn2C)cc1` reads “inactive”; that for `COc1cccc(N(C(=O)Cn2nnc(-c3ccc(C)o3)n2)C(C(=O)NC2CCCC2)c2ccncc2)c1` (stereo not given), “inactive”.
Consider `Cc1ccc(NC(=S)NC(=O)c2cncc(Br)c2)cc1Cl`, for which the result was inactive.
Take `O=C(NCc1ccccc1)/C(=C/c1ccccc1)NC(=O)c1ccco1`: the outcome was inactive.
With `Cc1cccc(S(=O)(=O)Nc2cccc3c2C(=O)c2ccccc2-3)c1`, the result was inactive.
Same read-out and setting: to `CC1Cc2ccccc2N1C(=S)NC(=O)c1cccc(Br)c1` (stereo not given) belongs “inactive”; to `CCNC(=S)N=Nc1c(O)n(Cc2ccc(Cl)cc2)c2ccccc12`, “inactive”; to `N#Cc1ccccc1Oc1ccccc1C=O`, “inactive”.
On the same count and under the same terms, to `CCOC(=O)c1sc2ncnc(NCC(c3cccs3)N(C)C)c2c1C` (stereo not given) belongs “inactive”; to `Cc1c(CN2CCN(C)C(CCO)C2)[nH]c2c(Cl)cccc12` (stereo not given), “inactive”.

Values taken from PubChem BioAssay.
